GalR3 antagonist = GalR3 antagonists in HEK293 cells, primary screen, cell-based, fluorescence readout; Galanin receptor type 3 (Homo sapiens), O60755; HEK293 GalR3-CNG cAMP membrane potential fluorescence; galR3 body fused to GalR1 C-terminus; inhibition, % at 3 µM; 360,000 compounds, 0.44% hits;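 active = inhibition above the screen-wide average plus 3 SD, cut at about 13% in these data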;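 also: forskolin and galanin both at EC90 stimulate the cells; cAMP rise reported by CNG channel membrane potential dye signal; 0% = forskolin plus galanin with DMSO and 100% = forskolin alone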
OX1R antag-1 = antagonists of human orexin 1 receptor (OX1R); Orexin/Hypocretin receptor type 1 (Homo sapiens), O43613; OX1R-expressing cells, FRET antagonist read-out; inhibition, % at 6.6 µM; 330,000 compounds, 1.8% hits; AID 485270, 2010; in the data active = inhibition mostly above about 38%, no sharp cut-off; inactive = mostly below about 40%;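 also: 0% = agonist challenge alone and 100% = reference antagonist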
Target sequence (O43613 whole entry, looked up): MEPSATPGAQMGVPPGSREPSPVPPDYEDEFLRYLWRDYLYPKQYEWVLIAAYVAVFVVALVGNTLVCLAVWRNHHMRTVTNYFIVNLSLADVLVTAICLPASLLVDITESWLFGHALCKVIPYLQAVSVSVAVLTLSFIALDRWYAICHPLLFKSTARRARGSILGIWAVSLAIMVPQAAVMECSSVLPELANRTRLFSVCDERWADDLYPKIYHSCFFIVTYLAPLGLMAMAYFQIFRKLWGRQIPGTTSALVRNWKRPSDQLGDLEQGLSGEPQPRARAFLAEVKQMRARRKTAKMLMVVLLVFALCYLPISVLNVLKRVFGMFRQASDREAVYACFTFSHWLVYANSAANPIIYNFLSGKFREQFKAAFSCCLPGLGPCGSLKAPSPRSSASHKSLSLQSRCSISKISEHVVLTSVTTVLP
TAAR1 antag = human TAAR1 antagonists, primary screen, Fluo-8 calcium fluorescence, CHO RD-HGA16 cells; Trace amine-associated receptor 1 (Homo sapiens), Q96RJ0; antagonist; inhibition, % at 3 µM; 360,000 compounds, 1.5% hits;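 active = inhibition above a per-plate cutoff, the mean inhibition of test compounds on that plate plus 3 SD, cut at about 49% in these data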;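 also: 0% = DMSO plus EC80 beta-PEA response and 100% = DMSO alone without agonist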
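test system = CHO RD-HGA16 cells bearing hTAAR1 | replication = singlicate | controls = DMSO-only wells and EC80 β-PEA-stimulated wells | reagent = EC80 β-phenethylamine stimulus | read-out basis = percent inhibition of PEA-evoked calcium signal, max/basal emission ratio | schedule = seeding 17-24 h prior, 75-min 37 °C, 30-min RT dye loading | signal = kinetic Fluo-8 calcium fluorescence measurement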
CHO parental Ca = ATP-evoked calcium signal inhibitors, parental CHO, primary screen, counter-screen for OX1R antagonist project, cell-based, fluorescence, Fluo-8 calcium dye; AID 463079, 2010; parental CHO-K1, ATP-induced calcium, Fluo-8 fluorescence; inhibition, % at 5.6 µM; 330,000 compounds, 0.63% hits;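 active = inhibition above that plate's mean sample inhibition plus 3 SD, cut at about 26% in these data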;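 also: 0% = ATP-challenged DMSO wells and 100% = DMSO wells without ATP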
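material = parental CHO cells | also added = ATP as calcium-mobilizing challenge | dosing = single point at 5.6 µM | detection = intracellular calcium via Fluo-8 no-wash fluorescent dye | read-out = % inhibition | benchmarks = low control ATP plus DMSO, high control DMSO only | repeats = one well per compound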
OX1R antag-2 = OX1R (HCRTR1) antagonists, primary screen, fluorescence, CHO/OX1R cells, Fluo-8 calcium, orexin A; inhibition, % at 5 µM; Fluo-8 calcium fluorescence; Orexin/Hypocretin receptor type 1 (Homo sapiens), O43613; AID 434989, 2010; 330,000 compounds, 0.43% hits;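 active = inhibition above its plate's threshold, mean inhibition of all tested compounds on the plate plus 3 SD, cut at about 37% in these data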;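 also: 0% = orexin A challenge wells and 100% = SB-334867-A antagonist wells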
TAAR1 agonist = human TAAR1 agonists, primary screen, Fluo-8 calcium fluorescence, CHO RD-HGA16 cells; vehicle wells 0%, saturating PEA agonist 100%; 360,000 compounds, 0.99% hits; AID 624467, 2012; activation, % at 3 µM; Trace amine-associated receptor 1 (Homo sapiens), Q96RJ0;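 active = activation above the mean activation of all test compounds in the run plus 3 SD, cut at about 38% in these data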
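Repeats: no replicates (n 1) | Material: CHO-derived RD-HGA16 cells with stable Gα16 and human TAAR1 | Technique: Kinetic Fluo-8 calcium fluorescence | Schedule: 17-24 h seeding, 75 min 37 °C dye, 30 min RT | Evaluation: % activation from peak over basal fluorescence ratio, DMSO-to-PEA scaled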
Starred values were filed as active, the others as inactive; / = no result given. Shown are actives, neighbours in structure and some others; about 4.3% of the full set was active somewhere.

SMILES	GalR3 antagonist	OX1R antag-1	TAAR1 antag	CHO parental Ca	OX1R antag-2	TAAR1 agonist
N#Cc1c2ccc([N+](=O)[O-])cc2[n+]([O-])n1-c1ccccc1	-3	45*	2	8	2	2
COc1cccc(-c2cc(C(=O)Nc3cc(OC)c(OC)c(OC)c3)no2)c1	-8	41*	35	-12	-3	5
CCN(CC)C(=O)C(Oc1ccc(S(=O)(=O)N2CCCC2)cc1[N+](=O)[O-])c1ccccc1 (stereo not drawn)	-3	63*	-8	0	6	-1
Cc1ccc2[nH]c3c(NCc4ccco4)ncnc3c2c1	-8	50*	23	-6	-6	14
O=C(O)C1C=CCC(C(=O)O)C1 (stereo not drawn)	-4	/	-23	/	/	1
O=C(NCc1ccco1)C1CC(O)CN1C(=O)Nc1ccccc1 (stereo not drawn)	-10	14	-3	2	-4	3
C[C@@H](NC(=O)[C@@H]1CCCN1C(=O)[C@@H]1CCCN1C(=O)c1ccccc1)c1ccccc1	3	/	-16	/	/	0
O=C(Nc1nc2ccccc2s1)c1ccc(Cl)s1	-6	43*	-10	-12	-8	-1
COc1ccc(C(=O)c2c(-c3ccc(OC)cc3)oc3ccccc23)cc1	3	16	0	-23	-35	3
O=C(O)c1ccc2c3c(cccc13)C(=O)N(c1ccccc1)C2=O	0	58*	8	-4	-11	-1
NC(=O)N/N=C\c1cc(Br)ccc1O	-2	1	-1	-9	-10	2
COc1cc(CNC(=O)c2ccccc2NC(=O)C2=C(C)OCCS2)cc(OC)c1OC	3	23	-3	-12	-24	3
CCOc1ccc(C(C)=O)cc1COC(=O)c1ccc2c(c1)NC(=O)CS2	-3	13	52*	-11	-10	11
O=c1[nH]c2cccc(Cl)c2c2ccccc12	-3	/	5	/	/	3
CC(Sc1nc2ccccc2c(=O)n1CC1CCCO1)C(=O)N(C)c1ccccc1 (stereo not drawn)	-2	32*	28	-22	-19	5
CC(C)(C)NC(=O)CSc1nc2ccc(NC(=O)CSc3nnc(N)s3)cc2s1	-4	17	8	3	-6	3
CCCCCCCCN1C(=O)[C@@H](CC(=O)NCCCN2CCCC2=O)C[C@@]2(C(=O)OC)C1=C[C@H](C1CCCC1)O[C@@H]2C	0	/	-46	/	/	3
COc1cccc(CN(C)C(=O)CCN(c2ccccc2)S(=O)(=O)c2ccc(C)cc2)c1OC	-1	31	30	-23	-28	5
Cc1csc(NC(=O)c2cc3c(s2)-c2ccccc2OC3)n1	-3	69*	17	0	10	1
CC(C)OC(=O)/C=C1\C[C@@H](c2ccccc2C(F)(F)F)O[C@@H](c2ccccc2C(F)(F)F)O1	-2	/	-23	/	/	1
CCc1ccc(CNC(=O)CCC(=O)n2ncc3cc(C)ccc32)cc1	/	-1	12	-1	-5	47*
CCN(CC)C(=O)CSc1nc2ccc(NC(=O)CSc3nnc(COc4ccccc4C)n3C)cc2s1	3	17	56*	-18	-8	17
CCCCCC(=O)N/N=C/c1ccc([N+](=O)[O-])o1	0	36*	-9	-6	6	4
O=C(NCCCO)/C(=C/c1ccc(-c2cccc([N+](=O)[O-])c2)o1)NC(=O)c1ccccc1	2	51*	11	-7	-14	1
CCN1C(=O)c2c(C)nc3ccccc3c2C1=O	/	39*	/	-14	-20	/
SMILES	GalR3 antagonist	OX1R antag-1	TAAR1 antag	CHO parental Ca	OX1R antag-2	TAAR1 agonist
O=C(O)c1ccc(Sc2nnnn2-c2ccccc2)c([N+](=O)[O-])c1	4	62	-12	-6	-8	7
COc1ccccc1CNC(=O)COc1ccccc1C(=O)c1cnn(-c2ccccc2)c1	-5	9	57*	-5	33	6
CCN(C(=O)COC(=O)c1oc2ccc(OC)cc2c1C)C1CCS(=O)(=O)C1 (stereo not drawn)	-2	/	-1	/	/	0
COc1ccc(Br)cc1/C=N/NC(=O)c1ccc2nc[nH]c2c1	0	41*	3	-4	3	1
O=C(NCC1CCCO1)c1ccc([N+](=O)[O-])s1 (stereo not drawn)	-8	70*	0	5	-9	3
O=C(NN=C1CCCCCCC1)c1ccc2ccccc2n1	3	56*	-10	-18	-2	1
O=C(O)C1CCCCC1C(=O)NCCc1ccncc1 (stereo not drawn)	-2	8	-2	-17	-1	22
Cn1c(=O)c2c(nc(NN=C3CCCC3)n2C)n(C)c1=O	-7	48*	1	-11	-19	1
Oc1cccc(Nc2nc(O)c(/C=C3\C=Nc4ccccc43)s2)c1	-6	18	40	17	10	19
COc1ccc(OC)c(COC(=O)c2cc([N+](=O)[O-])ccc2N2CCOCC2)c1	-4	32*	0	-15	5	0
CC(SCC(=O)Nc1ccccc1)c1nc2ccccc2c(=O)[nH]1 (stereo not drawn)	-3	12	-8	-15	-11	0
COc1ccc(CN2CCN(Cc3cccc(OC)c3)C(CCO)C2)cc1 (stereo not drawn)	-2	17	-7	-16	-21	6
COc1cc([N+](=O)[O-])c2ncsc2c1	0	69*	-9	-11	-7	1
COc1ccc2cc(C(=O)/C=C/c3cc(OC)c(OC)c(OC)c3)ccc2c1	-9	70*	16	-19	24	3
O=C(CNC(=O)c1ccccn1)N/N=C/c1ccccc1	-3	25	4	-5	-11	40*
COc1ccccc1N(C)S(=O)(=O)c1ccc(C(=O)OCC(=O)NCC(F)(F)F)cc1	-7	21	2	-18	-18	13
Cc1cccc(C=NOCCc2ccccc2)n1	-5	/	-3	/	/	4
Cc1nnc(SCc2cc([N+](=O)[O-])cc3c2OCOC3)n(N)c1=O	0	8	0	-11	-11	15
NNC(=O)c1[nH]c2ccc([N+](=O)[O-])cc2c1-c1ccccc1	-8	7	-18	-1	-23	0
C=C(C)c1cc2c(ccc3ccc(=O)oc32)o1	-3	75*	1	-20	38	-2

High-throughput results from PubChem BioAssay.
